# Results from ChEMBL document CHEMBL1944567, “Synthesis, biological evaluation, and molecular modeling of chalcone derivatives as potent inhibitors of Mycobacterium tuberculosis protein tyrosine phosphatases (PtpA and PtpB)” (J Med Chem, 2012).
# What was measured:
# [1] = target: T1, Phosphotyrosine-protein phosphatase PTPB (Mycobacterium tuberculosis, UniProt P96830); assay: Inhibition of Mycobacterium tuberculosis PTP-B using p-nitrophenyl phosphate as substrate measured for 10 mins by spectrofluorimetry
# T1 sequence (P96830 whole entry): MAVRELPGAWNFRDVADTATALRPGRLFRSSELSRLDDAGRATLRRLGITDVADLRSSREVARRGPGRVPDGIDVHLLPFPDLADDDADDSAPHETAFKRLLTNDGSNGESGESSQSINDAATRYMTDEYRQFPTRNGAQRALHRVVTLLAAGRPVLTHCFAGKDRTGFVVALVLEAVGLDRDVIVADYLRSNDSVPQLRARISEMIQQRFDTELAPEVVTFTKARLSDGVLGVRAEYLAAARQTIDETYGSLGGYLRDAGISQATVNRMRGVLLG
# How it was run: (§1)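 A410 read each minute over 10 min at 37 °C. Residual activity compared with wells without inhibitor; IC50 by linear regression of % inhibition against concentration. Triplicate, two independent experiments.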
# [2] = Solubility of the compound; type: physicochemical
# [3] = target: T2, Phosphotyrosine-protein phosphatase PTPB (Mycobacterium tuberculosis) (UniProt P96830); assay: Inhibition of Mycobacterium tuberculosis PTP-B using p-nitrophenyl phosphate as substrate at 25 uM measured for 10 mins by spectrofluorimetry
# T2 sequence (whole entry): T1 sequence (P96830 whole entry)
# How it was run: (§2)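 Single-point screen at 25 μM final compound, added from 1.0 × 10−3 M DMSO stock, with recombinant Mtb PtpA or PtpB (0.4 μg/μL final) in 20 mM imidazole pH 7.0 with 40 mM pNPP. Reaction started by adding enzyme. p-Nitrophenol release read at 410 nm every min for 10 min at 37 °C. Residual activity was taken from the absorbance difference between 6 and 2 min; two experiments, each in triplicate.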
# [4] = target: T3, Low molecular weight protein-tyrosine phosphatase A (Mycobacterium tuberculosis) (UniProt P9WIA1); assay: Inhibition of Mycobacterium tuberculosis PTP-A using p-nitrophenyl phosphate as substrate at 25 uM measured for 10 mins by spectrofluorimetry; how it was run: as §2
# T3 sequence (whole entry): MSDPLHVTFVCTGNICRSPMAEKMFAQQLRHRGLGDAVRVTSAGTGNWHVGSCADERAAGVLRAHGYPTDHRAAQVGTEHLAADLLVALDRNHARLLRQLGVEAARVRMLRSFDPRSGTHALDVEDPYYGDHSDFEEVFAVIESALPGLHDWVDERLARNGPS
# [5] = target: T4, Low molecular weight protein-tyrosine phosphatase A (Mycobacterium tuberculosis, UniProt P9WIA1); assay: Inhibition of Mycobacterium tuberculosis PTP-A using p-nitrophenyl phosphate as substrate measured for 10 mins by spectrofluorimetry; how it was run: as §1
# T4 sequence (P9WIA1 whole entry): T3 sequence (whole entry)
SMILES,IC50 [1],solubility [2],inhibition [3],inhibition [4],IC50 [5]
O=C(/C=C/c1ccc2ccccc2c1)c1ccc[nH]1,81 µM,soluble,37%,16%,–
COc1cc(/C=C/C(=O)c2ccc(-n3ccnc3)cc2)ccc1OCc1ccccc1,–,soluble,0%,38%,102 µM
O=C(/C=C/c1ccc(Br)cc1)c1ccc2c(c1)OCO2,–,soluble,9%,37%,66 µM
O=C(/C=C/c1ccc([N+](=O)[O-])cc1)c1ccc2ccccc2c1,62 µM,soluble,39%,18%,–
O=C(/C=C/c1cccc2ccccc12)c1ccc2ccccc2c1,–,soluble,0%,43%,93 µM
COc1cccc(OC)c1/C=C/C(=O)c1ccc2ccccc2c1,–,soluble,24%,40%,214 µM
O=C(/C=C/c1ccc(Cl)cc1Cl)c1ccc2c(c1)OCO2,–,soluble,0%,27%,407 µM
O=C(/C=C/c1ccc(Cl)c(Cl)c1)c1ccc2c(c1)OCO2,–,soluble,0%,35%,151 µM
O=C(/C=C/c1ccc2ccccc2c1)c1ccc2ccccc2c1,–,soluble,25%,39%,93 µM
COc1ccc2nc(Cl)c(/C=C/C(=O)c3ccc4c(c3)OCO4)cc2c1,–,soluble,0%,29%,93 µM
COc1cc(/C=C/C(=O)c2ccc(Br)cc2)ccc1OCc1ccccc1,–,soluble,0%,63%,302 µM
O=C(/C=C/c1ccc2ccccc2c1)c1ccc(-n2ccnc2)cc1,–,soluble,0%,40%,100 µM
COc1ccc(/C=C/C(=O)c2ccc3ccccc3c2)cc1,–,soluble,0%,35%,93 µM
Cc1ccc(C(=O)/C=C/c2ccc3ccccc3c2)cc1,135 µM,soluble,34%,10%,–
Cc1ccc(/C=C/C(=O)c2ccc3c(c2)OCO3)o1,–,soluble,8%,40%,169 µM
Cc1ccc(/C=C/C(=O)c2ccc3ccccc3c2)o1,–,soluble,0%,30%,1020 µM
O=C(/C=C/c1cccc(C(F)(F)F)c1)c1ccc2c(c1)OCO2,–,soluble,0%,41%,155 µM
O=C(/C=C/c1ccccc1[N+](=O)[O-])c1ccc2ccccc2c1,54 µM,soluble,32%,10%,–
O=C(/C=C/c1ccc(-c2cc(C(F)(F)F)ccc2Cl)o1)c1ccc2c(c1)OCO2,–,soluble,16%,36%,174 µM
COc1ccc(C(=O)/C=C/c2ccc3c(c2)OCO3)c(OC)c1,–,soluble,0%,42%,101 µM
COc1cc(OC)c(/C=C/C(=O)c2ccc3ccccc3c2)c(OC)c1,–,soluble,0%,49%,1660 µM
O=C(/C=C/c1ccc(C(F)(F)F)cc1)c1ccc2ccccc2c1,339 µM,soluble,37%,43%,331 µM

SMILES,IC50 [1],solubility [2],inhibition [3],inhibition [4],IC50 [5]
O=C(/C=C/c1ccccc1[N+](=O)[O-])c1ccc2c(c1)OCO2,81 µM,soluble,43%,0%,–
O=C(/C=C/c1ccccc1F)c1ccc2c(c1)OCO2,–,soluble,0%,9%,–
CN(C)c1ccc(/C=C/C(=O)c2ccc3c(c2)OCO3)cc1,–,soluble,0%,10%,–
COc1cc(/C=C/C(=O)c2ccc3ccccc3c2)ccc1OCc1ccccc1,–,soluble,0%,5%,–
O=C(/C=C/c1ccccc1Cl)c1ccc2c(c1)OCO2,–,soluble,0%,5%,–
COc1ccc(OC)c(/C=C/C(=O)c2ccc3ccccc3c2)c1,–,soluble,0%,22%,–
O=C(/C=C/c1ccc(Cl)cc1)c1ccc2c(c1)OCO2,–,soluble,0%,38%,117 µM
O=C(/C=C/c1ccc(Cl)cc1Cl)c1ccc2ccccc2c1,417 µM,soluble,47%,10%,–
O=C(/C=C/c1cccc([N+](=O)[O-])c1)c1ccc2c(c1)OCO2,–,soluble,22%,23%,–
COc1ccc(/C=C/C(=O)c2ccc3c(c2)OCO3)c(OC)c1OC,–,soluble,9%,26%,83 µM
COc1ccc(/C=C/C(=O)c2ccc3ccccc3c2)c(OC)c1OC,–,soluble,0%,0%,–
COc1ccc(OC)c(C(=O)/C=C/c2ccc(OCc3ccccc3)c(OC)c2)c1,–,soluble,16%,12%,–
Cc1ccc(/C=C/C(=O)c2ccc3ccccc3c2)cc1,–,soluble,28%,8%,–
N#Cc1ccc(/C=C/C(=O)c2ccc3c(c2)OCO3)cc1,–,soluble,0%,4%,–
O=C(/C=C/c1cccc(Br)c1)c1ccc2c(c1)OCO2,–,soluble,0%,5%,–
O=C(/C=C/c1ccccc1)c1ccc2c(c1)OCO2,–,soluble,0%,0%,–
O=C(/C=C/c1ccc(Cl)cc1)c1ccc2ccccc2c1,–,soluble,27%,13%,–
COc1cccc(C(=O)/C=C/c2ccc3ccccc3c2)c1,–,soluble,0%,0%,–
O=C(/C=C/c1ccc([N+](=O)[O-])cc1)c1ccc2c(c1)OCO2,–,soluble,10%,35%,74 µM
COc1ccc(/C=C/C(=O)c2ccc3c(c2)OCO3)cc1OC,–,soluble,0%,19%,–
Cc1ccc(/C=C/C(=O)c2ccc3c(c2)OCO3)cc1,–,soluble,0%,14%,–
COc1ccc(OC)c(/C=C/C(=O)c2ccc3c(c2)OCO3)c1,–,soluble,0%,10%,–
